Laboratory results taken from publication PMC3477254 (ACS chemical biology, 2012).
Entries after “also recorded” stand apart in the source; their conditions may differ.

Legend:
r(CGG)12-DGCR8Δ complex = assay: TR-FRET protein displacement assay; assay type: biochemical
[1] = molecular target: RNA containing one 5’CGG/3’GGC motif (1x1 nucleotide GG internal loop); assay: RNA-binding assay via Hoechst 33258 dye displacement; conditions: competition with Hoechst 33258 (1 µM), RNA 1 µM
Summary of the method: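 RNA was annealed at 60 °C for 5 min in phosphate buffer (8 mM Na₂HPO₄ pH 7.0, 185 mM NaCl, 0.1 mM EDTA, BSA), then slow-cooled. Titrating RNA into 1000 nM Hoechst 33258 (ex 360/40, em 460/40 nm) gave the dye Kd. Test compound was then titrated into 1 µM RNA plus 1 µM Hoechst. Loss of fluorescence was fit to a competitive binding equation to obtain Kd.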

r(CGG)12 = assay: Competition dialysis, r; assay type: binding; conditions: 2 µM RNA, 0.7 µM ligand
Summary of the method: (§1)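 2 µM RNA or DGCR8Δ protein was placed in dialysis units (MWCO 2,000) immersed in 0.7 µM ligand. Two buffer-only units were tracked by absorbance to confirm equilibration. SDS was then added to 1% final, and absorbance gave total ligand inside the units and free ligand in the dialysate. Bound ligand was calculated as total minus free.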

DGCR8Δ = assay: Competition dialysis, DGCR8Δ; assay type: binding; conditions: 2 µM protein, 0.7 µM ligand
Summary of the method: as §1

fully paired RNAs = assay: Competition dialysis, fully paired RNAs; assay type: binding; conditions: 2 µM RNA, 0.7 µM ligand
Summary of the method: as §1

[2] = tested on: SMN2 exon 7 alternative splicing in COS7 cells; assay: SMN2 pre-mRNA splicing by RT-PCR in FXTAS cell model; assay type: cell-based
Summary of the method: (§2)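 COS7 cells were grown in DMEM with 10% FBS and GlutaMax. At 90–95% confluency they were transfected with equal amounts of a plasmid carrying 60 CGG repeats and an SMN2 or Bcl-x mini-gene. About 5 h later, medium containing test compound replaced the transfection mix. After 16–24 h, total RNA was extracted with on-column DNase digestion. Roughly 300 ng was reverse transcribed and 150 ng went to PCR for 25–30 cycles. Isoforms were gel-separated, imaged and quantified.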

[3] = tested on: Bcl-x exon 2 alternative splicing in COS7 cells; assay: Bcl-x pre-mRNA splicing by RT-PCR in FXTAS cell model; assay type: cell-based
Summary of the method: as §2

[4] = tested on: PLEKHH2 alternative splicing in COS7 cells; assay: PLEKHH2 mini-gene splicing control; assay type: cell-based; conditions: 500 µM; splicing not regulated by Sam68
Summary of the method: (§3)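 COS7 cells were co-transfected with the 60 CGG-repeat mini-gene and a PLEKHH2 or cTNT mini-gene, whose splicing is not under Sam68 control. Compound treatment and RT-PCR followed the same procedure: medium with test compound for 16–24 h, total RNA extraction, reverse transcription, 25–30 PCR cycles, then gel separation and quantification of the splice isoforms.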

[5] = tested on: cardiac troponin T (cTNT) alternative splicing in COS7 cells; assay: cTNT mini-gene splicing control; assay type: cell-based; conditions: 500 µM; splicing not regulated by Sam68
Summary of the method: as §3

[6] = tested on: r(CGG)^exp nuclear foci in COS7 cells; assay: FISH assay of r; assay type: cell-based; conditions: COS7 cells expressing r(CGG)60 and GFP
Summary of the method: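 COS7 cells on coverslips were co-transfected with r(CGG)60 and GFP plasmids, then treated with test compound. Cells were fixed in 4% paraformaldehyde for 15 min and permeabilized with 0.5% Triton X-100. They were prehybridized for 30 min in 2X SSC/40% formamide, then hybridized for 2 h with a (CCG)8-Cy3 DNA probe. After DAPI counterstaining, cells were imaged by confocal or fluorescence microscopy; only GFP-positive cells were scored for nuclear foci.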

[7] = COS7 cells expressing r(CGG)60, 100 µM
[8] = COS7 cells expressing r(CGG)60, 500 µM
[9] = cells that do not express r(CGG)60

SMILES: Cc1c2cc[n+](CCN3CCCCC3)cc2c(C)c2c1[nH]c1ccc(O)cc12 [1a, 9-hydroxy-5,11-dimethyl-2-(2-(piperidin-1-yl)ethyl)-6H-pyrido[4,3-b]carbazol-2-ium]
- Percentage displacement at 25 µM (r(CGG)12-DGCR8Δ complex; 25 µM compound, protein displaced from r(CGG)12): 85 ± 1%
- IC50 (r(CGG)12-DGCR8Δ complex; read-out: IC50 for disruption of the r(CGG)12-DGCR8Δ complex, TR-FRET assay): 13 ± 0.4 µM
- Kd [1]: 0.076 ± 0.004 µM
- Binding to r(CGG)12 (r(CGG)12): binds tightly
- Binding to DGCR8Δ (DGCR8Δ): very little binding
- Amount of ligand partitioned into fully paired RNAs relative to r(CGG)12 (fully paired RNAs): less than half
- Improvement of SMN2 splicing defects ([2]; COS7 cells expressing r(CGG)60, 20 µM): improvement of SMN2 splicing defects can be observed
- SMN2 pre-mRNA splicing level relative to wild type [2, 7]: approximately 70 % of wild type
- SMN2 pre-mRNA splicing [2, 8]: restores pre-mRNA splicing to levels wild type
- SMN2 pre-mRNA splicing defects ([2]; COS7 cells, CGG 60X mini-gene, Figure 4A): improves SMN2 pre-mRNA splicing defects
- Effect on SMN2 splicing [2, 9]: No statistically significant effect
- Improvement of Bcl-x splicing dysregulation [3, 7]: Statistically significant improvement
- Bcl-x splicing [3, 8]: restoration of wild type splicing patterns
- Bcl-x pre-mRNA splicing defects ([3]; COS7 cells, CGG 60X mini-gene, Figure 4B): improves Bcl-x pre-mRNA splicing defects
- Effect on Bcl-x splicing [3, 9]: No statistically significant effect
- Effect on PLEKHH2 alternative splicing [4]: did not affect
- Effect on cTNT alternative splicing [5]: did not affect
- Size and number of r(CGG)exp nuclear foci [6]: reduces the size and the number of foci; also recorded: decreases r(CGG)^exp-protein aggregates
